Reference: ChEMBL document CHEMBL1153278, “Discovery of novel non-peptidic beta-alanine piperazine amide derivatives and their optimization to achiral, easily accessible, potent and selective somatostatin sst1 receptor antagonists” (Bioorg Med Chem Lett, 2009)

How the values were obtained:
Rattus norvegicus = species on record: Rattus norvegicus; experiment: Selectivity for rat sst1 receptor over rat sst2 receptor
[1] = biological target: Somatostatin receptor type 2 (Rattus norvegicus, UniProt P30680); experiment: Binding affinity to rat sst2 receptor
Chain of Somatostatin receptor type 2 (Rattus norvegicus, UniProt P30680) (P30680 whole entry): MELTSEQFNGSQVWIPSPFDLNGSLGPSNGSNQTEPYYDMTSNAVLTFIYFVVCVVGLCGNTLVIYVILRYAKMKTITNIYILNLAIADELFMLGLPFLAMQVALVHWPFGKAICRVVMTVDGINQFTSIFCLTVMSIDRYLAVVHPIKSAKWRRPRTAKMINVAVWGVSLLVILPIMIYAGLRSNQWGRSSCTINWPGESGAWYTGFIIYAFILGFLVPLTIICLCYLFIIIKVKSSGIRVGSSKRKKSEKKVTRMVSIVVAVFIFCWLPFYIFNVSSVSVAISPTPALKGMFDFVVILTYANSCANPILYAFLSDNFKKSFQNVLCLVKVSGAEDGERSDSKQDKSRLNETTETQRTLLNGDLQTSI
How it was run: (§1)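 Receptor binding run on rat sst1 and sst2 and on human sst1–sst5; affinities given as pKd, mean ± SEM of 3–6 experiments.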

[2] = biological target: Somatostatin receptor type 1 (Rattus norvegicus, UniProt P28646); experiment: Binding affinity to rat sst1 receptor; how it was run: as §1
Chain of Somatostatin receptor type 1 (Rattus norvegicus, UniProt P28646) (P28646 whole entry): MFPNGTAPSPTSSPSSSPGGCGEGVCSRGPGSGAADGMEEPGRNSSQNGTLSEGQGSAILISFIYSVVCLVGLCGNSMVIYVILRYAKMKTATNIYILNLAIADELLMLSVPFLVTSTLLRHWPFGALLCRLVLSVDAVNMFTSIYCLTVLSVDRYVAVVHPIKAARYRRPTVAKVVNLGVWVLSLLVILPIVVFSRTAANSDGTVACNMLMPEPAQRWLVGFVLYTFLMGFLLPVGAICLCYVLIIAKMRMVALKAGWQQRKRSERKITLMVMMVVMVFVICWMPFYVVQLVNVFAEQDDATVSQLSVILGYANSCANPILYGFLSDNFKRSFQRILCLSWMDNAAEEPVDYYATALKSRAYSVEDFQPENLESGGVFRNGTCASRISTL

[3] = biological target: T1, Somatostatin receptor type 1 (Homo sapiens, UniProt P30872); experiment: Binding affinity to human sst1 receptor; how it was run: as §1
T1 sequence (P30872 whole entry): as the sequence (P28646 whole entry) above, with P8S, T11S, S16P, G20S, V25G, C26G, S32A, S45A, A385T, S389T counted along it

Cytochrome P450 2D6 = Cytochrome P450 2D6 (Homo sapiens, UniProt P10635); experiment: Inhibition of human CYP2D6 by microplate-based direct fluorometric assay; assay type: ADME
Chain of Cytochrome P450 2D6 (P10635 whole entry): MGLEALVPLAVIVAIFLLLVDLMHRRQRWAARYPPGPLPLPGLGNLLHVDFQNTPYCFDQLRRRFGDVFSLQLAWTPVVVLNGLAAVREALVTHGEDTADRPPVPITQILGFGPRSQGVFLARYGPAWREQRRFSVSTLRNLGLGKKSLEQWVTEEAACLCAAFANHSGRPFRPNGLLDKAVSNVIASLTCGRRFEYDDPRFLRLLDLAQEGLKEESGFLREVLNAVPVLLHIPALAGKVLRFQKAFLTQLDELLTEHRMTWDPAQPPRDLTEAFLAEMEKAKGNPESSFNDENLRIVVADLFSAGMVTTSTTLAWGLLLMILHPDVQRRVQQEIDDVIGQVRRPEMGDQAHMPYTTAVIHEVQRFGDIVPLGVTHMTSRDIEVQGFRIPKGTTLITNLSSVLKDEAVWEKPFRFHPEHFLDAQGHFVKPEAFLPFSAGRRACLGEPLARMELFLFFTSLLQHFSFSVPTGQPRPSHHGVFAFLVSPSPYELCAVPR

[4] = biological target: T1, Somatostatin receptor type 1; experiment: Antagonist activity at human sst1 receptor assessed as inhibition of forskolin-stimulated cAMP accumulation by luciferase assay; assay type: functional
Cytochrome P450 3A4 = Cytochrome P450 3A4 (Homo sapiens, UniProt P08684); experiment: Inhibition of human CYP3A4 by microplate-based direct fluorometric assay; assay type: ADME
Chain of Cytochrome P450 3A4 (P08684 whole entry): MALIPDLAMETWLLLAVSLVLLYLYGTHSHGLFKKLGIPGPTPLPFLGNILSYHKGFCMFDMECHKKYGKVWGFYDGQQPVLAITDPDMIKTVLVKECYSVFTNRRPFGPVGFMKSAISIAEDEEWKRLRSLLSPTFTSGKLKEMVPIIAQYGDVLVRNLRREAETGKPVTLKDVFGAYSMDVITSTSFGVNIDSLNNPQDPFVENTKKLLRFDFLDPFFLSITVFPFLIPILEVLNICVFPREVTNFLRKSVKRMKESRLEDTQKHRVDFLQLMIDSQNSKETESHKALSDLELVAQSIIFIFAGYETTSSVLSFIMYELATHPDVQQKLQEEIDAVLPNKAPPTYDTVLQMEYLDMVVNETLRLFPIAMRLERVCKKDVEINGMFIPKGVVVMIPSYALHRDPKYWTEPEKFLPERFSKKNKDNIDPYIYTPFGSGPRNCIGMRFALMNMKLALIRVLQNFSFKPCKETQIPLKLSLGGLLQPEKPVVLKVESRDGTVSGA

[5] = Tmax in mouse at 10 umol/kg, iv and 30 umol/kg, po; assay type: ADME, organism-based; conditions: in vivo
How it was run: (§2)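 Mice dosed by the intravenous and the oral route; drug levels followed in both plasma and brain; apparent terminal half-life taken from plasma; oral bioavailability estimated.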

V79 = experiment: Genotoxicity in Chinese hamster V79 cells by micronucleus test; assay type: toxicity, cell-based, Cricetulus griseus
[6] = Ratio of drug level in brain to plasma in mouse at 10 umol/kg, iv and 30 umol/kg, po; assay type: ADME, organism-based
How it was run: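 Pharmacokinetic study in mice given a single intravenous dose or an oral dose. Drug concentrations were measured in plasma and brain over time after each route. The brain/plasma concentration ratio was derived for each route.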

[7] = biological target: Somatostatin receptor type 1 (Rattus norvegicus) (UniProt P28646); experiment: Antagonist activity at rat sst1 receptor assessed as inhibition of forskolin-stimulated cAMP accumulation by luciferase assay; assay type: functional
Chain of Somatostatin receptor type 1 (Rattus norvegicus) (P28646 whole entry): as the sequence (P28646 whole entry) above

[8] = biological target: Somatostatin receptor type 3 (Homo sapiens, UniProt P32745); experiment: Binding affinity to human sst3 receptor; how it was run: as §1
Chain of Somatostatin receptor type 3 (P32745 whole entry): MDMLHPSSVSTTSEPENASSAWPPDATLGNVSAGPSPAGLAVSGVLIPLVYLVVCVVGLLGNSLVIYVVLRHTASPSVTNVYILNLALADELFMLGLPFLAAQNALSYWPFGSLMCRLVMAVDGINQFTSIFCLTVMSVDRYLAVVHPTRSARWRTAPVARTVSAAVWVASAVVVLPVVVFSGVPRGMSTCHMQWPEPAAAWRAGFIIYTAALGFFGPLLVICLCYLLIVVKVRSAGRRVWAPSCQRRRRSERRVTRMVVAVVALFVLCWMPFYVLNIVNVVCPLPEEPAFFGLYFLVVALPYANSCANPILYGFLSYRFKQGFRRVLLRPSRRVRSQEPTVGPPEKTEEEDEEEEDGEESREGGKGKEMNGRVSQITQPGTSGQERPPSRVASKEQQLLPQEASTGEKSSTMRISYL

D(4) dopamine receptor = biological target: T2, D(4) dopamine receptor (Homo sapiens, UniProt P21917); experiment: Binding affinity to dopamine D4 receptor
T2 sequence (P21917 whole entry): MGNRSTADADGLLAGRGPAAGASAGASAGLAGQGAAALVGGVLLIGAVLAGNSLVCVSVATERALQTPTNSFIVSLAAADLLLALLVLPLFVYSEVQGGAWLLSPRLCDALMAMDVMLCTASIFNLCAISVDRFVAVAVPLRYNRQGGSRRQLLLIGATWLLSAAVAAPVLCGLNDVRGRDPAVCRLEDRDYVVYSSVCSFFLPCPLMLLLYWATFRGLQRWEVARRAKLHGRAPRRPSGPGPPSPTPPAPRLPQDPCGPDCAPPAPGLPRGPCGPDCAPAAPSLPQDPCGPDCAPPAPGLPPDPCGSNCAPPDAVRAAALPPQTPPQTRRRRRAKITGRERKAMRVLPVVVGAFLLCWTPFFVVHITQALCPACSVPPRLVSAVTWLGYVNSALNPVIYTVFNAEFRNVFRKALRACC

[9] = biological target: Somatostatin receptor type 2 (Homo sapiens, UniProt P30874); experiment: Binding affinity to human sst2 receptor; how it was run: as §1
Chain of Somatostatin receptor type 2 (Homo sapiens, UniProt P30874) (P30874 whole entry): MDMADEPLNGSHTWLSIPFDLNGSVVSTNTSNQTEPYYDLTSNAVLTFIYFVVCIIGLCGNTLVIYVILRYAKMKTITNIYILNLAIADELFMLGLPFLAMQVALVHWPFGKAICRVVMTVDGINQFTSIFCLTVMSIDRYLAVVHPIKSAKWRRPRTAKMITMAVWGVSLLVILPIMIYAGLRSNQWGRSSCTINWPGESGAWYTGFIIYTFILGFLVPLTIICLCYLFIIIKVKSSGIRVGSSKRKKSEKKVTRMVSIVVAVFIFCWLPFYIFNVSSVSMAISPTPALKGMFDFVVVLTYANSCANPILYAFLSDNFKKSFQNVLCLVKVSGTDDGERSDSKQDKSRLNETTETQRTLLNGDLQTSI

D(2) dopamine receptor = D(2) dopamine receptor (Homo sapiens, UniProt P14416); experiment: Binding affinity to dopamine D2 receptor
Chain of D(2) dopamine receptor (P14416 whole entry): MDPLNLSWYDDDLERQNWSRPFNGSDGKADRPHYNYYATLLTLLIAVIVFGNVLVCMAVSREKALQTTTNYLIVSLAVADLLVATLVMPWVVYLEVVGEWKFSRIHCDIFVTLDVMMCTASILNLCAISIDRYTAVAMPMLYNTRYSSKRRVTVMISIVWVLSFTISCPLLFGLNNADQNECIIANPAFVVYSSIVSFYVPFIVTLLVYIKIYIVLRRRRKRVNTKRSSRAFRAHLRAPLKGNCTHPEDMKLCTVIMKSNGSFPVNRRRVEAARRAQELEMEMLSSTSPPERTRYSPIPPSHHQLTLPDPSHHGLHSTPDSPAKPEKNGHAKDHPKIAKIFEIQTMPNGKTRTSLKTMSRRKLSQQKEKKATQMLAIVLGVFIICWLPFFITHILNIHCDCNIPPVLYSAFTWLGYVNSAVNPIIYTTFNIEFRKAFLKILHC

Cytochrome P450 1A2 = biological target: T3, Cytochrome P450 1A2 (Homo sapiens, UniProt P05177); experiment: Inhibition of human CYP1A2 by microplate-based direct fluorometric assay; assay type: ADME
T3 sequence (P05177 whole entry): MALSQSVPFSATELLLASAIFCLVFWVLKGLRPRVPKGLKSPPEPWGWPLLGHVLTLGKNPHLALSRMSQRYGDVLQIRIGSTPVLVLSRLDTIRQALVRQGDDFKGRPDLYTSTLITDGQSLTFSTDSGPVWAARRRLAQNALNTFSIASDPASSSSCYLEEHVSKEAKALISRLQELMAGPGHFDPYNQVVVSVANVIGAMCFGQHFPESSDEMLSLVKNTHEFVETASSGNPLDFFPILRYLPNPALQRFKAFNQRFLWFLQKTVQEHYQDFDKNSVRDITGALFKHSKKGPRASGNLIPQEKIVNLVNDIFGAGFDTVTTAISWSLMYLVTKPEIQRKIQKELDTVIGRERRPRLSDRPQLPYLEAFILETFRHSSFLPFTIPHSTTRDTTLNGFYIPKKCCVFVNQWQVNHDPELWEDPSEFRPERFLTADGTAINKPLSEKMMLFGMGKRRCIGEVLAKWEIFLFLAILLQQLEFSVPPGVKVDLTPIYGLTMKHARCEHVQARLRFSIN

[10] = Apparent terminal half life in mouse plasma at 10 umol/kg, iv and 30 umol/kg, po; assay type: ADME, organism-based; conditions: read-out: beta t1/2 (converted); how it was run: as §2
[11] = Binding affinity to adrenergic alpha1 receptor
[12] = Oral bioavailability in mouse at 30 umol/kg; assay type: ADME, organism-based; conditions: in vivo; how it was run: as §2
Cytochrome P450 2C19 = Cytochrome P450 2C19 (Homo sapiens, UniProt P33261); experiment: Inhibition of human CYP2C19 by microplate-based direct fluorometric assay; assay type: ADME
Chain of Cytochrome P450 2C19 (P33261 whole entry): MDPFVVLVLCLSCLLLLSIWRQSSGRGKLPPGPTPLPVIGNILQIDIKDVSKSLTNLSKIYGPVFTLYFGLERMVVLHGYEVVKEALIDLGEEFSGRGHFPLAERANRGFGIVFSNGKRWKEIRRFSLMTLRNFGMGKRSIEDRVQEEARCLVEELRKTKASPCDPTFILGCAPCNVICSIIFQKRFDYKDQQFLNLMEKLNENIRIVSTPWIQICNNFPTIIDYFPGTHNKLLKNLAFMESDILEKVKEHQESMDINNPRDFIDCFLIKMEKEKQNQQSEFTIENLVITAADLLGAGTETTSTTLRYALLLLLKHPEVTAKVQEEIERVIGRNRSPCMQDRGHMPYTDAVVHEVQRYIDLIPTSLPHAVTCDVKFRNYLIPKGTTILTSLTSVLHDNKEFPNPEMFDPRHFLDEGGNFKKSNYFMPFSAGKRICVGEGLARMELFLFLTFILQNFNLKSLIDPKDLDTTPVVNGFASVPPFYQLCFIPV

[13] = biological target: Somatostatin receptor type 4 (Homo sapiens, UniProt P31391); experiment: Binding affinity to human sst4 receptor; how it was run: as §1
Chain of Somatostatin receptor type 4 (P31391 whole entry): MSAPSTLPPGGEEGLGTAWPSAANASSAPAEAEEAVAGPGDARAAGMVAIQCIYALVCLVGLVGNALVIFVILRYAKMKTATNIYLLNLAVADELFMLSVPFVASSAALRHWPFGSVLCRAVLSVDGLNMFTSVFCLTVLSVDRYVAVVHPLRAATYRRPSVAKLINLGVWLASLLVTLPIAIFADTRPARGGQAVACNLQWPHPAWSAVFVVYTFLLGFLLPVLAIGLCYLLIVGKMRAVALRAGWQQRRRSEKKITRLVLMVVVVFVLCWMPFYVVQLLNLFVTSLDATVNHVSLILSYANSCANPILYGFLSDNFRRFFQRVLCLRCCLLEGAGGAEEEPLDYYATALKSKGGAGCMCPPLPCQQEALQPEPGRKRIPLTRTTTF

[14] = biological target: Somatostatin receptor type 5 (Homo sapiens, UniProt P35346); experiment: Binding affinity to human sst5 receptor; how it was run: as §1
Chain of Somatostatin receptor type 5 (P35346 whole entry): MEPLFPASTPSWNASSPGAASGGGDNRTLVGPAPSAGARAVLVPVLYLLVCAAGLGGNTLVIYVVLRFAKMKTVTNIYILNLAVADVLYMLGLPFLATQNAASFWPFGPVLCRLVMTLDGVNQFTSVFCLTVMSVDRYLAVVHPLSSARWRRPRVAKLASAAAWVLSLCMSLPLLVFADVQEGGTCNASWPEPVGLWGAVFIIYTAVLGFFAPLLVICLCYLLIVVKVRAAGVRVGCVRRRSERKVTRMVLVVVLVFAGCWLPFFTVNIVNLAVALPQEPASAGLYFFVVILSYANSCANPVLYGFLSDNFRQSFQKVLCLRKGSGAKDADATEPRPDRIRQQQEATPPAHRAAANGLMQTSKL

Kd [1] [nM] | Kd [2] [nM] | SMILES | also measured
3470 | 18.2 | CN(CCC(=O)N1CCN(c2ccc([N+](=O)[O-])cc2)CC1)CCC1c2ccccc2CCc2ccccc21 | fold change (FC) (Rattus norvegicus): > 100
18600 | 29.5 | CN(CCC(=O)N1CCN(c2ccc([N+](=O)[O-])cc2)CC1)CCC1c2ccccc2Cc2ccccc21 | –
– | 1.91 | CN(CCC(=O)N1CCN(c2ccc(Cl)c(Cl)c2)CC1)CCC1c2ccccc2-c2ccccc21 | –
– | 61.7 | CN(CCC(=O)N1CCN(c2cccc(C(F)(F)F)c2)CC1)CCC1c2ccccc2-c2ccccc21 | –
– | 3.31 | CN(CCC(=O)N1CCN(c2ccc(F)cc2F)CC1)CCC1c2ccccc2-c2ccccc21 | –
6030 | 12.6 | CN(CCC(=O)N1CCN(c2ccc([N+](=O)[O-])cc2)CC1)CCC1c2ccccc2Sc2ccccc21 | –
– | 4.57 | CN(CCC(=O)N1CCN(c2ccc3c(c2)OCO3)CC1)CCC1c2ccccc2-c2ccccc21 | –
– | 21.4 | CN(CCC(=O)N1CCN(c2ccncc2)CC1)CCC1c2ccccc2-c2ccccc21 | –
6760 | 0.891 | CN(CCC(=O)N1CCN(c2ccc([N+](=O)[O-])cc2)CC1)CCC1c2ccccc2Oc2ccccc21 | fold change (FC) (Rattus norvegicus): > 1000
19500 | 0.575 | CN(CCC(=O)N1CCN(c2ccc(F)c(F)c2)CC1)CCC1c2ccccc2-c2ccccc21.Cl | Kd [3]: 5.37 nM; fold change (FC) (Rattus norvegicus): > 10000; IC50 (Cytochrome P450 2D6): 1300 nM; pKb [4]: 8.46; IC50 (Cytochrome P450 3A4): > 10000 nM; Tmax [5]: 1 h; Activity (V79): Non-toxic; Kp [6]: > 1; pKb [7]: 8.55; Kd [8]: 2690 nM; Kd (D(4) dopamine receptor): 126 nM; Kd [9]: 12300 nM; Kd (D(2) dopamine receptor): 776 nM; IC50 (Cytochrome P450 1A2): > 10000 nM; half-life [10]: 6 h; pKd [11]: 6.53; bioavailability [12]: 7%; IC50 (Cytochrome P450 2C19): > 10000 nM; Kd [13]: 2400 nM
912 | 4.68 | CC(C)N(CCC(=O)N1CCN(c2ccc([N+](=O)[O-])cc2)CC1)CCC1c2ccccc2-c2ccccc21 | –
– | 6.61 | CN(CCC(=O)N1CCN(c2ccc(=O)n(C)n2)CC1)CCC1c2ccccc2-c2ccccc21 | –
– | 24 | CN(CCC(=O)N1CCN(c2ccccc2Cl)CC1)CCC1c2ccccc2-c2ccccc21 | –
6920 | 45.7 | O=C(CCN(CCC1c2ccccc2-c2ccccc21)CC1CC1)N1CCN(c2ccc([N+](=O)[O-])cc2)CC1 | –
– | 3.63 | CN(CCC(=O)N1CCN(c2cccc(F)c2)CC1)CCC1c2ccccc2-c2ccccc21 | –
4070 | 7.08 | C=CCN(CCC(=O)N1CCN(c2ccc([N+](=O)[O-])cc2)CC1)CCC1c2ccccc2-c2ccccc21 | –
8320 | 13.8 | CN(CCC(=O)N1CCN(c2ccc([N+](=O)[O-])cc2)CC1)CCC(c1ccccc1)c1ccccc1 | –

Kd [1] [nM] | Kd [2] [nM] | SMILES | also measured
6920 | 0.708 | CN(CCC(=O)N1CCN(c2ccc([N+](=O)[O-])cc2)CC1)CCC1c2ccccc2-c2ccccc21 | fold change (FC) (Rattus norvegicus): > 1000
– | 1.1 | CN(CCC(=O)N1CCN(c2ccc3nccn3n2)CC1)CCC1c2ccccc2-c2ccccc21 | –
1820 | 0.955 | CCN(CCC(=O)N1CCN(c2ccc([N+](=O)[O-])cc2)CC1)CCC1c2ccccc2-c2ccccc21 | –
– | 1.7 | CN(CCC(=O)N1CCN(c2ccc(Cl)cc2)CC1)CCC1c2ccccc2-c2ccccc21 | –
6460 | 0.776 | CN(CCC(=O)N1CCN(c2ccc(F)c(F)c2)CC1)CCC1c2ccccc2Oc2ccccc21 | Kd [3]: 1.62 nM; fold change (FC) (Rattus norvegicus): > 10000; IC50 (Cytochrome P450 2D6): < 1000 nM; pKb [4]: 8.13; IC50 (Cytochrome P450 3A4): > 10000 nM; Tmax [5]: 1 h; Kd [14]: 14500 nM; Activity (V79): Non-toxic; Kp [6]: > 1; pKb [7]: 7.93; Kd [8]: 2820 nM; Kd (D(4) dopamine receptor): 490 nM; Kd [9]: 6920 nM; Kd (D(2) dopamine receptor): 490 nM; IC50 (Cytochrome P450 1A2): > 10000 nM; half-life [10]: 11 h; pKd [11]: 6.55; bioavailability [12]: 19%; IC50 (Cytochrome P450 2C19): > 10000 nM; Kd [13]: 3390 nM
8130 | 0.324 | CN(CCC(=O)N1CCN(c2ccc3nonc3c2)CC1)CCC1c2ccccc2Oc2ccccc21 | Kd [3]: 2.14 nM; fold change (FC) (Rattus norvegicus): > 10000; Kd [8]: 1620 nM; Kd [13]: 1450 nM
– | 31.6 | CN(CCC(=O)N1CCN(c2ccc(C(F)(F)F)cc2)CC1)CCC1c2ccccc2-c2ccccc21 | –
16600 | 275 | CN(CCC(=O)N1CCN(c2ccc([N+](=O)[O-])cc2)CC1)CCc1ccc2ccccc2c1 | –
– | 1.95 | CN(CCC(=O)N1CCN(c2ccc(F)cc2)CC1)CCC1c2ccccc2-c2ccccc21 | –
4170 | 0.741 | CN(CCC(=O)N1CCN(c2ccc3nonc3c2)CC1)CCC1c2ccccc2-c2ccccc21 | Kd [3]: 2.63 nM; fold change (FC) (Rattus norvegicus): > 10000; Kd [8]: 1200 nM; Kd [9]: 4170 nM; Kd [13]: 1150 nM
– | 17.8 | CN(CCC(=O)N1CCN(c2cccc(Cl)c2)CC1)CCC1c2ccccc2-c2ccccc21 | –
– | 2.14 | CN(CCC(=O)N1CCN(c2cccc(=O)n2C)CC1)CCC1c2ccccc2-c2ccccc21 | –
– | 4.57 | CN(CCC(=O)N1CCN(c2ccccc2C#N)CC1)CCC1c2ccccc2-c2ccccc21 | –
– | > 1000 | Cc1cccc(C)c1N1CCN(C(=O)CCN(C)CCC2c3ccccc3-c3ccccc32)CC1 | –
14500 | 331 | CN(CCC(=O)N1CCN(c2ccc([N+](=O)[O-])cc2)CC1)CCn1c2ccccc2c2ccccc21 | –
8710 | 77.6 | CN(CCC(=O)N1CCN(c2ccc([N+](=O)[O-])cc2)CC1)CCc1cccc2ccccc12 | –
5130 | 11.5 | CN(CCC(=O)N1CCN(c2ccc([N+](=O)[O-])cc2)CC1)CCC1c2ccccc2C=Cc2ccccc21 | –
